Experimental data as given in ChEMBL document CHEMBL1141650, “Antitumor polycyclic acridines. 20. Search for DNA quadruplex binding selectivity in a series of 8,13-dimethylquino[4,3,2-kl]acridinium salts: telomere-targeted agents” (J Med Chem, 2008).

Columns and labels:
Homo sapiens [1] = species: Homo sapiens; assay: Binding affinity to quadruplex human telomeric sequence d[AG3(TTAGGG3) by fluorescence titration method
Method in brief: (§1)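 Fluorescence titration, read as ligand fluorescence quenching on DNA binding. Quadruplex was d[AG3(TTAGGG)3] and duplex ST-DNA. K came from a model fit to the titration data, and the ratio was taken as quadruplex K over duplex K.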

[2] = Ratio of binding constant K for G-quadruplex human telomeric sequence d[AG3(TTAGGG3) to binding constant K for salmon testis duplex genomic DNA by fluorescence titration method; method in brief: as §1
[3] = Growth inhibition of human NCI60 cells after 2 days; format: functional
[4] = Selectivity index, ratio of GI50 for human NCI60 cells to IC50 for telomerase by TRAP assay; format: functional
Salmonidae [5] = assay: Binding affinity to salmon testis duplex genomic DNA by fluorescence titration method; method in brief: as §1
[6] = Stability of F21T DNA quadruplex sequence d[G3(T2AG3)3] assessed as thermal denaturation by FRET analysis
Method in brief: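 FRET melting of F21T, d[G3(T2AG3)3] labelled with 5′ fluorescein and 3′ tamra, with compound at 1 µM. Lithium chloride buffer held sodium at 10 mM. Tm was taken where normalized fluorescence equalled 0.5, and ∆Tm as the ligand-induced change.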

[7] = Inhibition of telomerase by TRAP assay
Homo sapiens [8] = species: Homo sapiens; assay: Binding affinity to quadruplex human telomeric sequence d[AG3(TTAGGG3) by surface plasmon resonance method
Method in brief: (§2)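 SPR in 10 mM HEPES pH 7.4 with 200 mM KCl, 3 mM EDTA, 0.005% surfactant P20. Quadruplex was human telomeric d[AG3(TTAGGG)3] and duplex the alternating GC eight base pair hairpin d[(CG)8]. Equilibrium binding constants K were determined, and the ratio taken as quadruplex K over duplex K.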

[9] = Binding affinity to duplex DNA d[(CG)8] by surface plasmon resonance method; method in brief: as §2
[10] = Ratio of binding constant K for G-quadruplex human telomeric sequence d[AG3(TTAGGG3) to binding constant K for duplex DNA d[(CG)8] by surface plasmon resonance method; method in brief: as §2
Homo sapiens [11] = species: Homo sapiens; assay: Stabilization of G-quadruplex in human cmyc Pu27 DNA sequence assessed as decrease in full length product at less than 1 uM by Taq polymerase arrest assay relative to G-quadruplex arrest; set-up: scale not given: the % may be the effect or the level left
Method in brief: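 Taq polymerase arrest: the quadruplex-forming sequence sat in a cassette template, and a radiolabeled primer was extended by the polymerase. Full-length (77-mer) and arrest product bands were quantified and their ratio plotted against drug concentration. IC50 was the concentration giving 50% decrease in full-length product relative to arrest products.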

[12] = Binding affinity to poly[dG].poly[dC] by UV titration
Method in brief: (§3)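 UV absorbance titration following the bathochromic shift on duplex binding. Data were fitted to one binding mode or to two (strong Ks and weak Kw) modes.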

Salmonidae [13] = assay: Binding affinity to salmon testis DNA by UV titration; method in brief: as §3
[14] = Binding affinity to poly[dG-dC]2 by UV titration; method in brief: as §3
[15] = Binding affinity to poly[dA].poly[dT] by UV titration; method in brief: as §3
[16] = Binding affinity to poly[dA-dT]2 by UV titration; method in brief: as §3
Salmonidae [17] = assay: Increase in melting temperature of salmon testis DNA

In the case of COc1cc2c3c([n+](C)c4ccc(Cl)cc4c3c1)-c1ccccc1N2C.[I-], the K (Homo sapiens [1]) is reported as 6.4 10^5/M, the Ratio [2] is reported as 2.9 and the GI50 ([3]; Homo sapiens, NCI60, 48 h) is reported as 0.74 µM. The Selectivity index [4] was 2.6, the K (Salmonidae [5]) was 2.2 10^5/M and the ΔTm [6] was 9 °C. It also gave an IC50 [7] of 0.28 µM.

With c1cc2c3c(c1)-c1cccc4nc5ccccc5c(c14)N3CC2 the GI50 ([3]; Homo sapiens, NCI60, 48 h) was 0.06 µM.

With CCCCC(=O)Nc1ccc2c3cccc4c3c([n+](C)c2c1)-c1ccccc1N4C the GI50 ([3]; Homo sapiens, NCI60, 48 h) was 1 µM.

Work on CNc1ccc2c3cccc4c3c([n+](C)c2c1)-c1ccccc1N4C yielded a GI50 ([3]; Homo sapiens, NCI60, 48 h) of 0.46 µM.

CN1c2ccccc2-c2c3c1cc(/C=C/C(=O)N1CCOCC1)cc3c1cc(Cl)ccc1[n+]2C gave a GI50 ([3]; Homo sapiens, NCI60, 48 h) of 12.3 µM.

For CN1c2ccccc2-c2c3c1cccc3c1cc(Cl)ccc1[n+]2C.[I-], the K (Homo sapiens [1]) was 6.7 10^5/M, the Ratio [2] was 6 and the GI50 ([3]; Homo sapiens, NCI60, 48 h) was 3.16 µM. The Selectivity index [4] was 12, the K (Salmonidae [5]) was 1.1 10^5/M and the ΔTm [6] was 5 °C. The IC50 [7] was 0.26 µM.

In the case of c1ccc2c(c1)Nc1cccc3cc4[n+](c-2c13)CCC4, the GI50 ([3]; Homo sapiens, NCI60, 48 h) is reported as 0.09 µM.

With COC(=O)CCCCC(=O)Nc1ccc2c3cccc4c3c([n+](C)c2c1)-c1ccccc1N4C.[I-] the K (Homo sapiens [1]) was 10 10^5/M, the Ratio [2] was 14.7 and the GI50 ([3]; Homo sapiens, NCI60, 48 h) was 6.02 µM. For the same compound, the Selectivity index [4] was 27, the K (Salmonidae [5]) was 0.68 10^5/M and the IC50 [7] was 0.21 µM.

With CN1c2ccccc2-c2c3c1cccc3c1ccc(N)cc1[n+]2C.[I-] the GI50 ([3]; Homo sapiens, NCI60, 48 h) was 3.55 µM, the Selectivity index [4] was 1.9 and the IC50 [7] was 1.86 µM.

For CC(=O)Nc1ccc2c(c1)c1cccc3c1c([n+]2C)-c1ccccc1N3C.[I-], the K (Homo sapiens [1]) was 3.1 10^5/M, the Ratio [2] was 5.8 and the GI50 ([3]; Homo sapiens, NCI60, 48 h) was 81.3 µM. For the same compound, the Selectivity index [4] was 195, the K (Salmonidae [5]) was 0.53 10^5/M and the K (Homo sapiens [8]) was 250 10^5/M. For the same compound, the K [9] was 4.4 10^5/M, the Ratio [10] was 57 and the IC50 [7] was 0.41 µM.

With CN1c2ccccc2-c2c3c1cccc3c1cc(/C=C/C(=O)N3CCOCC3)ccc1[n+]2C the K (Homo sapiens [1]) was 3.2 10^5/M, the Activity (Homo sapiens [11]) was 50% and the Ratio [2] was 10.3. For the same compound, the GI50 ([3]; Homo sapiens, NCI60, 48 h) was 67.6 µM, the K (Salmonidae [5]) was 0.31 10^5/M and the K (Homo sapiens [8]) was 71 10^5/M. The ΔTm [6] was 4.5 °C, the K [9] was 25 10^5/M and the Ratio [10] was 2.8. It also gave an IC50 [7] of 0.37 µM.

Work on CN(C)c1ccc2c3cccc4c3c([n+](C)c2c1)-c1ccccc1N4C yielded a GI50 ([3]; Homo sapiens, NCI60, 48 h) of 0.28 µM and a ΔTm [6] of 3.8 °C.

Work on CCOC(=O)Nc1ccc2c3cccc4c3c([n+](C)c2c1)-c1ccccc1N4C yielded a GI50 ([3]; Homo sapiens, NCI60, 48 h) of 0.66 µM.

CN1c2ccccc2-c2cccc3nc4ccccc4c1c23 gave a GI50 ([3]; Homo sapiens, NCI60, 48 h) of 0.32 µM.

In the case of CN1c2ccccc2-c2c3c1cccc3c1ccc(NC(=O)c3ccccc3)cc1[n+]2C, the GI50 ([3]; Homo sapiens, NCI60, 48 h) is reported as 6.61 µM.

Cc1cc2c3c([n+](C)c4ccc(Cl)cc4c3c1)-c1cc(Cl)ccc1N2C gave a GI50 ([3]; Homo sapiens, NCI60, 48 h) of 4.71 µM.

Compound COc1cc2c3c([n+](C)c4ccccc4c3c1)-c1ccc(/C=C/C(=O)N3CCOCC3)cc1N2C (stereo in doubt; 9r) has a GI50 [3] of 43.6 µM.

For CN1c2ccccc2-c2c3c1cccc3c1ccccc1[n+]2C.[I-], the K (Homo sapiens [1]) was 0.91 10^5/M, the Ratio [2] was 1.3 and the GI50 ([3]; Homo sapiens, NCI60, 48 h) was 7.58 µM. For the same compound, the Selectivity index [4] was 4.8, the K (Salmonidae [5]) was 0.71 10^5/M and the ΔTm [6] was 2.8 °C. For the same compound, the IC50 [7] was 1.55 µM.

With Nc1ccc2c(c1)Nc1c3ccccc3nc3cccc-2c13 the GI50 ([3]; Homo sapiens, NCI60, 48 h) was 1.48 µM.

In the case of COc1cc2c3c([n+](C)c4ccccc4c3c1)-c1ccc(/C=C/C(=O)N3CCOCC3)cc1N2C (stereo in doubt; 9t), the GI50 [3] is reported as > 100 µM.

In the case of COS(=O)(=O)[O-].Cc1ccc2c(c1)-c1c3c(cc(C)cc3c3cc(C)ccc3[n+]1C)N2C, the K [12] is reported as 1 10^6/M, the Activity (Homo sapiens [11]) is reported as 50% and the K (Salmonidae [13]) is reported as 8 10^6/M. For the same compound, the K [14] was 1.2 10^6/M, the Selectivity index [4] was 1.6 and the K (Salmonidae [5]) was 2.4 10^5/M. For the same compound, the K (Homo sapiens [8]) was 74 10^5/M, the ΔTm [6] was 7 °C and the K [15] was 4 10^6/M. For the same compound, the K [16] was 4 10^5/M, the K [9] was 5.4 10^5/M and the Ratio [10] was 13.7. For the same compound, the IC50 [7] was 0.25 µM.

For CC(=O)Nc1ccc2c3cccc4c3c([n+](C)c2c1)-c1ccccc1N4C.[I-], the K (Homo sapiens [1]) was 3.7 10^5/M, the Activity (Homo sapiens [11]) was 50% and the Ratio [2] was 5.9. For the same compound, the Selectivity index [4] was 32, the K (Salmonidae [5]) was 0.63 10^5/M and the K (Homo sapiens [8]) was 240 10^5/M. For the same compound, the ΔTm [6] was 10 °C, the K [9] was 3.8 10^5/M and the Ratio [10] was 63. It also gave an IC50 [7] of 0.38 µM.

For CN1c2ccccc2-c2c3c1cccc3c1ccc(N(C)S(=O)(=O)c3ccc(F)cc3)cc1[n+]2C.[I-], the K (Homo sapiens [1]) was 1.9 10^5/M, the Ratio [2] was 2.3 and the GI50 ([3]; Homo sapiens, NCI60, 48 h) was 10 µM. The Selectivity index [4] was 14, the K (Salmonidae [5]) was 0.83 10^5/M and the K (Homo sapiens [8]) was 48 10^5/M. For the same compound, the K [9] was 17 10^5/M, the Ratio [10] was 2.8 and the IC50 [7] was 0.73 µM.

In the case of COS(=O)(=O)[O-].Cc1cc2c3c([n+](C)c4ccccc4c3c1)-c1ccccc1N2C, the GI50 ([3]; Homo sapiens, NCI60, 48 h) is reported as 1.29 µM, the Selectivity index [4] is reported as 1.7 and the ΔTm [6] is reported as 2 °C. It also gave an IC50 [7] of 0.74 µM.

In the case of CN1c2ccccc2-c2c3c1cccc3c1ccc(NC(=O)C(C)(C)C)cc1[n+]2C.[I-], the K (Homo sapiens [1]) is reported as 11 10^5/M, the Ratio [2] is reported as 9.2 and the GI50 ([3]; Homo sapiens, NCI60, 48 h) is reported as 3.3 µM. The Selectivity index [4] was 14, the K (Salmonidae [5]) was 1.2 10^5/M and the IC50 [7] was 0.23 µM.

With Cc1cc2c3c([n+](C)c4ccc(F)cc4c3c1)-c1cc(F)ccc1N2C the K (Homo sapiens [1]) was 2.7 10^5/M, the K [12] was 1 10^6/M and the Activity (Homo sapiens [11]) was 50%. For the same compound, the Ratio [2] was 4.8, the K (Salmonidae [13]) was 2 10^5/M and the K [14] was 6 10^6/M. The K (Salmonidae [5]) was 0.56 10^5/M, the K (Homo sapiens [8]) was 110 10^5/M and the ΔTm [6] was 8 °C. For the same compound, the K [15] was 8 10^4/M, the K [16] was 6 10^5/M and the K [9] was 3.4 10^5/M. For the same compound, the Tm (Salmonidae [17]) was 10.8 °C, the Ratio [10] was 32.3 and the IC50 [7] was 0.33 µM.

Compound CCN1c2ccccc2-c2c3c1cc(C)cc3c1ccccc1[n+]2CC.[I-] has a GI50 ([3]; Homo sapiens, NCI60, 48 h) of 1.1 µM, a Selectivity index [4] of 0.6 and a ΔTm [6] of 0 °C. It also gave an IC50 [7] of 2 µM.

Work on CCCCCCCCCCCC(=O)Nc1ccc2c3cccc4c3c([n+](C)c2c1)-c1ccccc1N4C yielded a GI50 ([3]; Homo sapiens, NCI60, 48 h) of 0.54 µM.

With CN1c2ccccc2-c2c3c1cccc3c1ccc(NC(=O)C(F)(F)F)cc1[n+]2C.[I-] the K (Homo sapiens [1]) was 6 10^5/M, the Ratio [2] was 8.6 and the GI50 ([3]; Homo sapiens, NCI60, 48 h) was 2.2 µM. The Selectivity index [4] was 7, the K (Salmonidae [5]) was 0.7 10^5/M and the K (Homo sapiens [8]) was 130 10^5/M. For the same compound, the K [9] was 3.8 10^5/M, the Ratio [10] was 34.2 and the IC50 [7] was 0.31 µM.

COc1cc2c3c([n+](C)c4ccccc4c3c1)-c1ccc(Cl)cc1N2C showed a GI50 ([3]; Homo sapiens, NCI60, 48 h) of 0.75 µM.

With CC(=O)OCCCc1cc2c3c([n+](C)c4ccc(CCCOC(C)=O)cc4c3c1)-c1ccccc1N2C the K (Homo sapiens [1]) was 1.6 10^5/M, the Ratio [2] was 1.7 and the K (Salmonidae [5]) was 0.94 10^5/M. For the same compound, the K (Homo sapiens [8]) was 2.4 10^5/M, the ΔTm [6] was 0.5 °C and the K [9] was 1.7 10^5/M. The Ratio [10] was 1.4.

For COc1cc(NS(C)(=O)=O)ccc1Nc1c2ccccc2nc2ccccc12, the ΔTm [6] was 0 °C.

Compound COC(=O)/C=C/c1ccc2c(c1)N(C)c1cc(OC)cc3c1c-2[n+](C)c1ccccc31 has a GI50 ([3]; Homo sapiens, NCI60, 48 h) of 4.57 µM.
